ChEMBL document CHEMBL4359929, “Piperidine and piperazine inhibitors of fatty acid amide hydrolase targeting excitotoxic pathology” (Bioorg Med Chem, 2019)
Active and inactive are the calls of the source. No cut-off for these calls is given here.

Columns and labels:
[1] = molecular target: T1, Fatty-acid amide hydrolase 1 (Homo sapiens, UniProt O00519); experiment: Inhibition of human recombinant MBP-tagged FAAH expressed in Escherichia coli cells using AAMCA as substrate incubated for 15 mins followed by substrate addition and measured after every 20 mins for 4 hrs by fluorescence based assay
T1 sequence (O00519 whole entry): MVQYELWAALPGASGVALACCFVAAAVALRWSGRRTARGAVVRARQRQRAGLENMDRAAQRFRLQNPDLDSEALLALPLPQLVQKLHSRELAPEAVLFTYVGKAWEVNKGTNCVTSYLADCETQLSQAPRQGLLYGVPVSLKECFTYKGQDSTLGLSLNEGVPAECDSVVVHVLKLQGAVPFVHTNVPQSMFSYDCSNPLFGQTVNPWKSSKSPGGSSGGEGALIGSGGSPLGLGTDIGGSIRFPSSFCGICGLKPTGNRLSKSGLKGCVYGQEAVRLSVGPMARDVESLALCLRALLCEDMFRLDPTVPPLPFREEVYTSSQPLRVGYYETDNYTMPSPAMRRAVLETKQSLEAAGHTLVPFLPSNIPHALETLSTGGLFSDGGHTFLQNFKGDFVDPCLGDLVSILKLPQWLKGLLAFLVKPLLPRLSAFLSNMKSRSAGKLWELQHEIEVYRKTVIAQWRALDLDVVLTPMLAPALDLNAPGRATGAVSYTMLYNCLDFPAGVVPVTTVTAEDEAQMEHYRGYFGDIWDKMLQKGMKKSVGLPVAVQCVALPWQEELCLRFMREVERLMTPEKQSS
How it was run: (§1)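 Fluorescent enzyme assay in throughput format. Human recombinant FAAH or purified rat FAAH used arachidonoyl 7-amino-4-methylcoumarin amide as substrate; human recombinant MGL was run by a similar fluorometric procedure.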

[2] = molecular target: T2, Fatty-acid amide hydrolase 1 (Rattus norvegicus, UniProt P97612); experiment: Inhibition of rat recombinant His/GST-tagged FAAH expressed in Escherichia coli cells using AAMCA as substrate incubated for 15 mins followed by substrate addition and measured after every 20 mins for 4 hrs by fluorescence based assay; how it was run: as §1
T2 sequence (P97612 whole entry): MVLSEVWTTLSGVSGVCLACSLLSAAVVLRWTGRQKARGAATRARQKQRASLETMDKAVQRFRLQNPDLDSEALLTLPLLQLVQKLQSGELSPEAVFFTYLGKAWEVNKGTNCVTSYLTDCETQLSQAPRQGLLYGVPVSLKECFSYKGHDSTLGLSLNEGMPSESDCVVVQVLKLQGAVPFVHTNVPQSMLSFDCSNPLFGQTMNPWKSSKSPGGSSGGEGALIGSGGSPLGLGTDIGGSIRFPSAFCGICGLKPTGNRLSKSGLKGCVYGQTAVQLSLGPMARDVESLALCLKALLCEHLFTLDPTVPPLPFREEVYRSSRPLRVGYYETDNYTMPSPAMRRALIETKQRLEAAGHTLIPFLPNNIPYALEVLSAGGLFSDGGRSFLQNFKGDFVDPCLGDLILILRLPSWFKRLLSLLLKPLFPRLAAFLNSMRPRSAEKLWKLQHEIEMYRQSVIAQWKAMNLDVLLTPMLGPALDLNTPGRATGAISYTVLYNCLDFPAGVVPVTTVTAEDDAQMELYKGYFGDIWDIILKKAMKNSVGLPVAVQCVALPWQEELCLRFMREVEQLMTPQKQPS

Monoglyceride lipase = molecular target: T3, Monoglyceride lipase (Homo sapiens, UniProt Q99685); experiment: Inhibition of human recombinant His-tagged MGL expressed in Escherichia coli BL21 DE3 cells using AHMMCE as substrate preincubated with enzyme for 15 mins followed by substrate addition and measured after every 15 mins for 3 hrs by fluorescence based assay; how it was run: as §1
T3 sequence (Q99685 whole entry): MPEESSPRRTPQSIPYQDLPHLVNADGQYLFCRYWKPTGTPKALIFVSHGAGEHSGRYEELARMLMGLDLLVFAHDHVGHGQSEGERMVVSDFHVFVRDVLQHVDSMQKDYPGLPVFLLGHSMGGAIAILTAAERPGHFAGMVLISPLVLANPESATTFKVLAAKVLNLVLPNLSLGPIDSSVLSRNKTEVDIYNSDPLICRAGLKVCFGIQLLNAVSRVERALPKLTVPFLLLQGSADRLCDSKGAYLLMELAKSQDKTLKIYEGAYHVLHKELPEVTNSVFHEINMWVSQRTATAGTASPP

[3] = Stability in human liver microsomes assessed as half life; assay type: ADME, Microsome
How it was run: (§2)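 Stability assessed as half-life in human, rat and mouse plasma and gastric fluid, and in human, rat and mouse liver microsomal preparations.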

[4] = Stability in rat liver microsomes assessed as half life; assay type: ADME, Microsome; how it was run: as §2
[5] = Stability in mouse liver microsomes assessed as half life; assay type: ADME, Microsome; how it was run: as §2
[6] = Stability in human plasma assessed as half life; assay type: ADME, cell-free; how it was run: as §2
[7] = Stability in rat plasma assessed as half life; assay type: ADME, cell-free; how it was run: as §2
[8] = Stability in mouse plasma assessed as half life; assay type: ADME, cell-free; how it was run: as §2
[9] = Stability in human gastric fluid assessed as half life; assay type: ADME, tissue-based, Gastric juice; how it was run: as §2
[10] = Stability in rat gastric fluid assessed as half life; assay type: ADME, tissue-based, Gastric juice; how it was run: as §2
[11] = Stability in mouse gastric fluid assessed as half life; assay type: ADME, tissue-based, Gastric juice; how it was run: as §2
Homo sapiens [12] = organism: Homo sapiens; experiment: Selectivity ratio of IC50 for human recombinant His-tagged MGL expressed in Escherichia coli BL21 DE3 cells to IC50 for human recombinant MBP-tagged FAAH expressed in Escherichia coli cells by fluorescence based assay
Homo sapiens [13] = organism: Homo sapiens; experiment: Selectivity ratio of IC50 for human full length ABHD6 expressed in Escherichia coli cells to IC50 for human recombinant MBP-tagged FAAH expressed in Escherichia coli cells by fluorescence based assay
[14] = molecular target: Cannabinoid receptor 1 (Rattus norvegicus) (UniProt P20272); experiment: Displacement of [3H]CP55940 from CB1 receptor in rat brain by competition-equilibrium binding analysis; assay type: tissue-based
How it was run: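 Rat brain membranes as CB1 source; competition-equilibrium binding against [3H]CP-55,940.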
Target sequence in this assay (P20272 whole entry): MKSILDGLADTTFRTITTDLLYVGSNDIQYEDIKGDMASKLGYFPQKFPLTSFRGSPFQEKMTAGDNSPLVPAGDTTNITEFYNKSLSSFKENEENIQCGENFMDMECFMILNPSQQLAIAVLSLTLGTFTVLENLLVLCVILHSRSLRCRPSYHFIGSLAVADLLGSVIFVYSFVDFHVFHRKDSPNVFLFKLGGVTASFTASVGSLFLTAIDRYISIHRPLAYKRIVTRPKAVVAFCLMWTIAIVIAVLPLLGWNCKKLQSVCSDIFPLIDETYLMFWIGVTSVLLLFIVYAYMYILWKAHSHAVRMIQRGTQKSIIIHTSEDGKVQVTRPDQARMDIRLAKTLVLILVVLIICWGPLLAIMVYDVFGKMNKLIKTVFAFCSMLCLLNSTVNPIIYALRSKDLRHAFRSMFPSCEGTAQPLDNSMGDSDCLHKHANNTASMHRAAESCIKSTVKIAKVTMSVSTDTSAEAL

[15] = molecular target: Cannabinoid receptor 2 (Mus musculus) (UniProt P47936); experiment: Displacement of [3H]CP55940 from mouse CB2 receptor expressed in HEK293 cells by competition-equilibrium binding analysis; assay type: cell-based
How it was run: (§3)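 HEK293 cell membranes expressing mouse or human CB2; competition-equilibrium binding against [3H]CP-55,940.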

[16] = molecular target: Cannabinoid receptor 2 (Homo sapiens) (UniProt P34972); experiment: Displacement of [3H]CP55940 from human CB2 receptor expressed in HEK293 cells by competition-equilibrium binding analysis; assay type: cell-based; how it was run: as §3
[17] = Selectivity ratio of IC50 for human recombinant His-tagged MGL expressed in Escherichia coli BL21 DE3 cells to IC50 for rat recombinant His/GST-tagged FAAH expressed in Escherichia coli cells by fluorescence based assay
[18] = Selectivity ratio of IC50 for human full length ABHD6 expressed in Escherichia coli cells to IC50 for rat recombinant His/GST-tagged FAAH expressed in Escherichia coli cells by fluorescence based assay
[19] = molecular target: Cannabinoid receptor 1 (Rattus norvegicus) (UniProt P20272); experiment: Displacement of [3H]CP55940 from CB1 receptor in rat brain by competition-equilibrium binding analysis
Target sequence in this assay (P20272 whole entry, looked up): as the sequence (P20272 whole entry) above

Chain of Cannabinoid receptor 2 (Homo sapiens) (P34972 whole entry): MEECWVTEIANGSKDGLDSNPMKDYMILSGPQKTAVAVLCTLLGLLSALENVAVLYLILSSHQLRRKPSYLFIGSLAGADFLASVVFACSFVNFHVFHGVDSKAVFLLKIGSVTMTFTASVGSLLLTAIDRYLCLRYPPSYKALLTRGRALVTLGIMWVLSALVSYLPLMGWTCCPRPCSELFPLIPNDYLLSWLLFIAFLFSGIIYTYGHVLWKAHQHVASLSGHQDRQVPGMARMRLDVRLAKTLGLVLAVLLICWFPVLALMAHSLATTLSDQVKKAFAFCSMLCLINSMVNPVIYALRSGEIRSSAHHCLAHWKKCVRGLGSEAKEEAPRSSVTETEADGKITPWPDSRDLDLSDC
Chain of Cannabinoid receptor 2 (Mus musculus) (P47936 whole entry): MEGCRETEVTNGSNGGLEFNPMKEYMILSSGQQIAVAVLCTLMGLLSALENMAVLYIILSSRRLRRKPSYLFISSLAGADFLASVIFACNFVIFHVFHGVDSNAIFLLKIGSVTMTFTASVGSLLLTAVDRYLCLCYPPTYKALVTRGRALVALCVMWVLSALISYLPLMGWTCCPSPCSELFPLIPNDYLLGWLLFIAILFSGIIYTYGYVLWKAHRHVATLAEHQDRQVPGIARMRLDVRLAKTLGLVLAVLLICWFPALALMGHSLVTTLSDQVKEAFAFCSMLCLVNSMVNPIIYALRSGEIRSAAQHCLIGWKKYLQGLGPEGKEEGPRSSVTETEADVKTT

| Structure (SMILES) | IC50 [1] | IC50 [2] | IC50 (Monoglyceride lipase) | half-life [3] | half-life [4] | half-life [5] | half-life [6] | half-life [7] | half-life [8] | half-life [9] | half-life [10] | half-life [11] | Ratio IC50 (Homo sapiens [12]) | Ratio IC50 (Homo sapiens [13]) | Activity [14] | Activity [15] | Activity [16] | Ratio IC50 [17] | Ratio IC50 [18] | Activity [19] |
| --- | --- | --- | --- | --- | --- | --- | --- | --- | --- | --- | --- | --- | --- | --- | --- | --- | --- | --- | --- | --- |
| COc1ccc(N2CCN(C(=O)Oc3cccc(N4CCS(=O)(=O)CC4)c3)[C@H](C)C2)cc1 | 11.1 nM | 7.4 nM | > 1000 nM | 15 to 25 min | 15 to 25 min | 15 to 25 min | > 60 min | > 60 min | > 60 min | > 60 min | > 60 min | > 60 min | > 1000 | > 1000 | inactive | inactive | inactive | > 1000 | > 1000 | inactive |
| CC1CN(c2ccccc2)CCN1C(=O)Oc1cccc(N2CCS(=O)(=O)CC2)c1 (stereo not given) | 2.6 nM | 5.5 nM | > 1000 nM | 15 to 25 min | 15 to 25 min | 15 to 25 min | > 60 min | > 60 min | > 60 min | > 60 min | > 60 min | > 60 min | > 1000 | > 1000 | inactive | inactive | inactive | > 1000 | > 1000 | inactive |
| COc1ccc(C2CCN(C(=O)Oc3cccc(N4CCS(=O)(=O)CC4)c3)CC2)cc1 | 6.3 nM | 2.61 nM | > 1000 nM | 15 to 25 min | 15 to 25 min | 15 to 25 min | > 60 min | > 60 min | > 60 min | > 60 min | > 60 min | > 60 min | > 1000 | > 1000 | inactive | inactive | inactive | > 1000 | > 1000 | inactive |
| C[C@@H]1CN(c2ccccc2)CCN1C(=O)Oc1cccc(N2CCS(=O)(=O)CC2)c1 | 17.7 nM | 5.7 nM | > 1000 nM | 15 to 25 min | 15 to 25 min | 15 to 25 min | > 60 min | > 60 min | > 60 min | > 60 min | > 60 min | > 60 min | > 1000 | > 1000 | inactive | inactive | inactive | > 1000 | > 1000 | inactive |
